First the molecules themselves.
B1: tRNA (parent)
chain: GUUCCGUUGGCGUAAUGGUAACGCGUCUCCCUCCUAAGGAGAAGACUGCGGGUUCGAGUCCCGUACGGAACG

Data on 37 variants can be found in the RNAGym collection of RNA variant scans (doi:10.1126/science.aae0568).

This sample holds only a part of the variants without activity. Bounds are passed on as bounds.

Variants of B1 are the subject of this series. In words: yeast fitness relative to wild type (ratio to wild type); higher = fitter; tRNA-Arg(CCU), competitive growth, 37 C, YPD. The method in brief:
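Genotype frequency changes were the basis for Darwinian fitness relative to wild type. The frequencies came from 100-nucleotide paired-end sequencing of gene amplicons from the start population and each end population of pooled yeast strains with tRNA-Arg(CCU) gene variants at the native locus. Competition ran in YPD at 37°C for 24 hours in six replicates, genotypes needed ≥ 100 starting reads, and estimates < 0.5 were set to 0.5.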
For the variant GUUCCGUUGGCGUAAUGGUGACGCGUCUCCCUCCUAAGGAGAAGCCUGCAGGUGCGAGUCCCGUACGGAACG [A20G A45C G50A U54G], the yeast fitness is at most 0.5.
The value for GUUCCGUUGGCGUAAUGGUGACGCGUCUCCCUCCUAAGGGGAAGACUGCGGGUUCGUGUCCCGUGCGGAACG [A20G A40G A57U A65G] was at most 0.5; that for GUUCCGUUGGCGUAAUGGUGAUGCGUCUCCCUCCUAAGGAGAAGACUGCGGGUUCGAGUCCCGUACUGAACG [A20G C22U G67U] was 0.559.
Regarding GUUCCGUUGGCGUAAUGGUGACGCGUCUCACUCCUAAGGAGAAGACUACGGGUUCGAGUCCCGCACGGAACG [A20G C30A G48A U64C], the yeast fitness is at most 0.5.
The value for GUUCCGUUGGCGUAAUGGUGACGCGUCUCCAUCCUAAGGAGAAGACUGCGGGUUCGAGUCCCGUACGAAACG [A20G C31A G68A] was 0.575; that for GUUCCGUUGGCGUAAUGGUGACGCGUCUGCCUCCUAAGGAGAAGACUGCGGGUUCGAGUCCCGUACGGAACG [A20G C29G] was 0.609; that for GUUCCGUUGGCGUAAUGGUGACGCGUCUACCUCCUAAGGAGAAGACUGCGGGUUCGAGUCCCGUCCGGAACG [A20G C29A A65C] was 0.544.
The figure for GUUCCGUUGGCGUAAUGGUGACGCGUCUCACUCCUAAGGAGAAGACUGCGGGUUCGAGUCCCGUACGGCACG [A20G C30A A69C] is 0.752; for GUUCCGUUGGCGUAAUGGUGACGGGUCUCCCUACUUAGGAGAAGACUGCGGGUUCGAGUCCCGUACGGAACG [A20G C24G C33A A36U] it is at most 0.5; for GUUCCGUUGGCGUAAUGGUGACGCGUCUCCCUCCUAAGGAGGAGACUGCGGGUUCGAAUCCCGUACGGAACG [A20G A42G G58A] it is 0.806.
The value for GUUCCGUUGGCGUAAUGGUGACGCGUCUCCGUCCUAAGGAGAAGACUGCGGGUUCGAGUCGCGUAUGGUACG [A20G C31G C61G C66U A69U] was 0.545; that for GUUCCGUUGGCGUAAUGGUGACGCGUGUCCCUCCUAAGGAGCAGACUGCGGGUUAGAGUCCCGUACGGAACG [A20G C27G A42C C55A] was at most 0.5; that for GUUCCGUUGGCGUAAUGGUGACGCGUCUCCCUCCUAAGGGGAAGACUGCCGGUUCGAGUCCCGUGUGGAACG [A20G A40G G50C A65G C66U] was at most 0.5.
As for GUUCCGUUGGCGUAAUGGUGACGAGUAUCCCUCCUAAGGAGAAGACUGCGGGUUCGAGUCCCGUACGGCACG [A20G C24A C27A A69C], the yeast fitness was 0.591.
Take GUUCCGUUGGCGUAAUGGUGACGCGUCUCCGUCCUAAGGAGAAGACUGCGGGUUCGAGUCCCGUACGGAGCG [A20G C31G A70G]: the yeast fitness is 0.715.
The figure for GUUCCGUUGGCGUAAUGGUGACGCGUCUCCCUCCUAAGGAGACGACUGCGGGUUCAUGUCCCGUACGGAACG [A20G A43C G56A A57U] is at most 0.5; for GUUCCGUUGGCGUAAUGGUGACGCGUCUCCCUCCUAAGGAGAAGCCUGCGGGUUCGAGUCCCGUACGGUACG [A20G A45C A69U] it is 0.729; for GUUCCGUUGGCGUAAUGGUGACGCGUCUCUCUCCUAAGGAGAAGGCUGCGGGUUCGAGUCCCGUACGGAACG [A20G C30U A45G] it is 0.524.
Turning to GUUCCGUUGGCGUAAUGGUGACGCGUCUCCCUCCUAAGGAGAUGACUACGGGUUCGAGUCCCGUACGGAACG [A20G A43U G48A], the yeast fitness stood at 0.73.
The value for GUUCCGUUGGCGUAAUGGUGACGCGUCUCCCUCCUAAGGAGAAGACUGCGGGUUCGAGUCCCGUGCGGAACG [A20G A65G] was 0.986; that for GUUCCGUUGGCGUAAUGGUGACGCGUCUCCCUCCUAAGGAGAAGACUGCGGGUUCGCGUCCUGUACGGAACG [A20G A57C C62U] was at most 0.5.
Turning to GUUCCGUUGGCGUAAUGGUGACGCGUCUCCCUCCUAAGGAGAAGCCUGCGGGUUCGAGUCCCGUACGGACCG [A20G A45C A70C], the yeast fitness came to 0.789.
The figure for GUUCCGUUGGCGUAAUGGUGACGCGUCUCCCUCCUAUGGAGAAGACUGCGGGUUCGAGUCCAGUACGGAACG [A20G A37U C62A] is at most 0.5; for GUUCCGUUGGCGUAAUGGUGACGCGUAUCCCUCCUAAGGGGAAGAGUGCGGGUUCGAGUCCGGUACGGAACG [A20G C27A A40G C46G C62G] it is at most 0.5; for GUUCCGUUGGCGUAAUGGUGACGCGUCUCCCUCCUAAGGGGAAGACUGCGGGUUCGAGUCCCGUACGGAACG [A20G A40G] it is 0.888.
Regarding GUUCCGUUGGCGUAAUGGUGACGCGUCUCCCUCCUAAGGGGAAAAGUGCGGGUUCGAGUCCCGUACGGAACG [A20G A40G G44A C46G], the yeast fitness was at most 0.5.
Take GUUCCGUUGGCGUAAUGGUGACGAGUUUCCCUCCUAAGGAGAAGACUGCGGGUUCGAGUCCCGUACGGAACG [A20G C24A C27U]: the yeast fitness worked out at 0.609.
The value for GUUCCGUUGGCGUAAUGGUGACGCGUCUCCUUCCUCAGGAGAAGACUGCGGGUUCGAGUCUCGUCCGGAACG [A20G C31U A36C C61U A65C] was at most 0.5.
The figure for GUUCCGUUGGCGUAAUGGUGACGCGUCUCCGUCCUAAGGAGAAGACUGCGGGUUCGAGUCUCGUACGGAACG [A20G C31G C61U] is 0.659; for GUUCCGUUGGCGUAAUGGUGACGCGUCUCCCUCCUAAGGAGACGACUGCGGGUUCGUGUCCCGUACGGAACG [A20G A43C A57U] it is 0.538; for GUUCCGUUGGCGUAAUGGUGACGCGUUUCCCUCCUAAGGAGAAGACUGUGGGUUCGGGUCCCGUACGGAACG [A20G C27U C49U A57G] it is at most 0.5.
The value for GUUCCGUUGGCGUAAUGGUGACGCGUUUCCCUCCUAUGGAGAAGACUGCGGGUUCGAGUCCCGUACGGAACG [A20G C27U A37U] was at most 0.5; that for GUUCCGUUGGCGUAAUGGUGACGCGUCUCCCUCCUAAGGCGUCGACUGCAGGUUCGAGUCCCGUACGGAACG [A20G A40C A42U A43C G50A] was at most 0.5.
Take GUUCCGUUGGCGUAAUGGUGACGCGUCUACCUCGUAAGGAGCAGACUGGGGGUUCGAGUCCCGUACGAAACG [A20G C29A C34G A42C C49G G68A]: the yeast fitness was at most 0.5.
The figure for GUUCCGUUGGCGUAAUGGUGACGCGUCUCAUUCCUAAGGAGAAGCCUGCGGGUUGGAGUCCCGUACGGAACG [A20G C30A C31U A45C C55G] is at most 0.5; for GUUCCGUUGGCGUAAUGGUGACGUGUCUCCCUCCUAAGGAGAAGACUGCGGGUUCGAGUCCCGUACGCAACG [A20G C24U G68C] it is 0.573.
Take GUUCCGUUGGCGUAAUGGUGACGUGUCUCCCUCCUAAGGAGAAGACUGGAGGUUCGAGUCCCGUACGGAACG [A20G C24U C49G G50A]: the yeast fitness is at most 0.5.
